# Assay outcomes deposited in PubChem by Sanford-Burnham Center for Chemical Genomics.
# beta cell repl = induces beta-cell replication in MIN6 cells. MIN6 cells proliferation, ATPlite luminescence, 48 h; cells starved in 0.2% serum; 100% = growth in 10% serum. 330,000 tested, 0.29% active. proliferation, % at 10 µM. AID 2380;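 active = compounds whose signal lies at least 3.5 SD above the mean of all wells on their plate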
# PPC-1+TRAIL kill = compounds killing PPC-1 cancer cells with TRAIL present (potentiator screen, no TRAIL-free arm). AID 1443. 220,000 tested, 0.41% active. PPC-1 cells + TRAIL, ATPLite viability luminescence. cell killing (% activity), % at 4 µM or 5 µM;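 active = cell killing above 50% in the first pass at 4 µM, then a duplicate retest at 5 µM averaging 50% or more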
# FLuc act counter = firefly luciferase counter-screen for stimulation assays | ATPlite luciferase biochemical, luminescence, 10 min; 0 = ATP-free wells, 1 = DMSO control | activation factor at 10 µM | 200,000 tested, under 10 active;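 active = luciferase activation factor, scaled between plate controls, of at least 2 with compound at 10 µM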
# Target sequence (P08659 whole entry, looked up): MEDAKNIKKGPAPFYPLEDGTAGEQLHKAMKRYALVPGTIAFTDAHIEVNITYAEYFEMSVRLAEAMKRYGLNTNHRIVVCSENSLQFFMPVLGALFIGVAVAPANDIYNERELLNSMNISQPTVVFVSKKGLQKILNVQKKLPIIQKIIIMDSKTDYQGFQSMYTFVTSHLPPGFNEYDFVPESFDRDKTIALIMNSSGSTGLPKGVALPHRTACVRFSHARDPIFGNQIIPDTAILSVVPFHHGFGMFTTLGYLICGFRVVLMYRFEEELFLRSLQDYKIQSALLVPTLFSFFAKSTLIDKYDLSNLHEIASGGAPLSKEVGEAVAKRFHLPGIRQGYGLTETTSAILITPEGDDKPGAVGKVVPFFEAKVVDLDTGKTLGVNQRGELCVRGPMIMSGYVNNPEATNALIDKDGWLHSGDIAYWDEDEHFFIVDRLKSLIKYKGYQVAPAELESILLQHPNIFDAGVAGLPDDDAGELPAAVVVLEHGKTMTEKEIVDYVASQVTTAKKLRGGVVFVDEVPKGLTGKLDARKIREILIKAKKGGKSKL
#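 test system = cell-free luciferase reagent | medium = PBS as buffer for the ATP substrate | dosing = test compounds dosed from 2 mM stocks in 100% DMSO | incubation = 10 min at ambient temperature | detection = luminescence measurement of luciferase light output | benchmarks = low control with PBS replacing ATP, high control enzyme plus ATP without compound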
# FLuc inh counter = Photinus pyralis luciferase inhibition counter-screen; inhibition, % at 10 µM; 200,000 tested, 1.5% active; P08659; ATPLite firefly luciferase biochemical luminescence, 10 min; AID 1006;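 active = inhibition above about 50% when tested at 10 µM, limit read from the data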
# TRAIL sens C8 = sensitizes caspase-8 expressing cells to TRAIL | 360,000 tested, 1% active | inhibition (viability loss, TRAIL sensitization), % at 10 µM | NB7+C8 cells + TRAIL, ATPlite viability luminescence;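 active = compounds causing at least 50% loss of cell viability in the single-dose screen, relative to plate controls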
# hiPSC survival = increases survival of single human iPS cells. hiPSC single-cell survival, ATPlite luminescence; 100% = ROCK inhibitor wells, 0% = DMSO. survival enhancement, % at 20 µM. 360,000 tested, 0.044% active; in the data active = survival enhancement above about 18%;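 also: cells exposed to compounds for 16 hours before the ATP read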
# Hits are given with their value; – = inactive; · = no result shown. An excerpt weighted towards active compounds, which were near 1.8% of everything screened.
SMILES,beta cell repl,PPC-1+TRAIL kill,FLuc act counter,FLuc inh counter,TRAIL sens C8,hiPSC survival
CC(C)(C)c1ccc(CC(=O)N2CCC2(C)C(=O)NS(=O)(=O)c2cccs2)cc1 (centres undefined),·,·,·,·,–,–
O=C(c1ccccc1F)N1CCN(c2ccc([N+](=O)[O-])c(N3CCOCC3)c2)CC1,–,–,–,90,–,–
Cc1ccnc(NC(=O)COc2ccc3c(c2)CCC3)c1,–,·,·,·,70,–
Cc1cc(C)nc(Nc2n[nH]c(-c3ccccc3Cl)n2)n1,–,–,–,58,–,–
Clc1cccc(CSc2nc3ccncc3[nH]2)c1,–,–,–,75,–,–
Cc1ccc(-c2nnc(-c3cccc4ccccc34)o2)cc1,·,·,·,·,53,–
O=C(Nc1ccccc1NC(=O)c1c(F)c(F)c(F)c(F)c1F)c1c(F)c(F)c(F)c(F)c1F,–,–,–,–,82,–
NC(=O)CC1C(=O)N(c2ccc(Cl)cc2)C(=S)N1NC(=O)c1cccc(F)c1 (centres undefined),–,·,·,·,–,–
Cc1cc(Br)cn2c(Cc3ccsc3)c(-c3ccc(Cl)cc3)nc12,·,·,·,·,–,–
COc1ccc(CN(C)C(=O)c2ccc(OCC(=O)N3CCOCC3)c(OC)c2)cc1,–,·,·,·,–,–
CC(C)NC(=O)c1onc(CSc2ccc(C(C)C)cc2)c1C(=O)O,–,96.2,–,–,–,–
Cc1ccccc1N(CC(=O)Nc1ccc(F)cc1)S(C)(=O)=O,–,–,–,–,–,–
Cc1cc(C)c(C#N)c(SCc2nnc(-c3ccccc3)o2)n1,–,72,–,–,69,–
O=C(OCC(=O)C12CC3CC(CC(C3)C1)C2)c1cnccn1,–,·,·,·,–,–
c1ccc(-c2noc(-c3ccc4ccccc4c3)n2)cc1,–,–,–,68,55,–
Cc1ccc2nc(NC(=O)CCCc3nc4ccccc4s3)sc2c1,–,–,–,–,–,–
CCN1CCN(c2ccc(NC(=O)c3ccc(Cl)c(N4CCCC4=O)c3)cc2)CC1,–,·,·,·,–,–
CCOc1ccc(CCN2C(=S)N([C@@H](Cc3ccc(O)cc3)CN3CCC[C@@H]3CN3C(=S)NC[C@@H]3CC(C)C)C[C@@H]2CC(C)C)cc1,·,·,·,·,–,–
Cc1ccnc(Nc2nc3ccccc3o2)n1,–,–,–,69,–,–
COc1ccc(C)cc1S(=O)(=O)N(C)CC(=O)NCc1ccncc1,–,·,·,·,–,–
CCC(=O)c1ccc(/C=C/c2nc3ccccc3n2C)o1,–,–,–,79,51,–
CCCN1C(=O)/C(=C/c2ccccc2OCc2ccc(C(=O)O)cc2)NC1=S,–,–,–,72,–,–
Cc1cc(C(=O)Nc2cccc(-c3ccc(N4CCOCC4)nn3)c2)ccc1[N+](=O)[O-],–,·,·,·,51,–
CCOc1ccc(C(=O)Nc2ccc3c(c2)OCCO3)cc1[N+](=O)[O-],–,·,–,–,–,–
CCc1ccccc1NC(=O)COc1ccc(N2CC(C(N)=O)CC2=O)cc1 (centres undefined),–,·,·,·,–,–
SMILES,beta cell repl,PPC-1+TRAIL kill,FLuc act counter,FLuc inh counter,TRAIL sens C8,hiPSC survival
CC(=O)NCCC(=O)Nc1cc(S(=O)(=O)N2CCOCC2)ccc1N1CCCC1,–,·,·,·,–,–
COc1cccc(OC)c1C(=O)Nc1cccc(-c2ccc(N3CCOCC3)nn2)c1,–,·,·,·,73,–
COc1cccc(NC(=O)c2cc3ccccc3o/c2=N\O)c1,–,·,·,·,55,–
COc1cc(OC)c(OC)cc1CNC(=O)c1cc(S(=O)(=O)N(C)c2ccccc2OC)ccc1C,·,·,·,·,–,–
CCc1ccc(NC(=O)Nc2cccc(OC)c2)cc1,–,–,–,52,–,–
COc1ccc2c(c1)c(=O)oc1cc(OCC(=O)NCC3CCC(C(=O)O)CC3)ccc12 (centres undefined),–,·,·,·,–,–
N#Cc1ccc(C(=O)OCC(=O)Nc2ccc(N3CCOCC3)cc2)cc1,–,–,–,–,–,–
C=C1C(=O)c2sccc2C(c2ccc(OC)c(OC)c2)C1COC(C)=O (centres undefined),·,·,·,·,92.7,–
COc1cc(-c2nnc(NC(=O)CS(=O)(=O)c3ccc(C)cc3)o2)cc(OC)c1OC,–,·,·,·,–,–
O=C1CN(C(=O)COC(=O)COc2ccccc2)c2ccccc2N1,–,·,·,·,–,–
c1ccc(-c2cn3ccccc3n2)cc1,·,·,·,·,–,–
COc1ccc(C(=O)COC(=O)c2ccco2)cc1,–,–,–,72.0,–,–
CSc1cc(SC)ncn1,·,·,·,·,–,–
O=C(NNC(=O)c1cc(OCC(F)(F)F)ccc1OCC(F)(F)F)c1cccc(C(F)(F)F)c1,–,–,–,–,52,–
Fc1cccc(CSc2nc3ccncc3[nH]2)c1,–,–,–,78,58,–
Cc1[nH]n(-c2ccccc2)c(=O)c1N=Nc1c(O)cc(S(=O)(=O)N(C)C)c2ccccc12,–,·,·,·,57.8,–
O=C(O/N=C1/CCCc2occc21)c1ccc(F)cc1,–,–,–,80,–,–
O=C(O/N=C1\CCS(=O)(=O)c2sccc21)c1ccc(F)cc1,–,–,–,–,–,–
O=C(CSC(=S)N1CCSCC1)c1ccccc1,–,–,–,68,–,–
O=C1c2c(-c3ccc(Br)cc3)noc2CCN1Cc1cn(-c2ccc(Cl)cc2)nn1,·,·,·,·,–,·
O=C(CNC(=S)N(Cc1ccc(F)cc1)C1CCCCC1)NCCN1CCOCC1,–,–,–,–,–,–
O=C(COC(=O)c1ccccc1SCC(=O)N1CCCC1)Nc1ccccc1C(F)(F)F,–,·,·,·,–,–
Cc1ccc(CS(=O)(=O)c2ncc(Cl)c(C(=O)Nc3ccc(OC(F)F)cc3)n2)cc1,–,·,·,·,88,–
Cc1cc(-n2c(SCC(=O)NCCC3=CCCCC3)nc3n[nH]c(C)c3c2=N)ccc1Cl,–,·,·,·,–,–
O=C(NCc1ccc(F)cc1)c1ccc2c(c1)S(=O)(=O)c1ccccc1C2=O,–,·,·,·,–,–
SMILES,beta cell repl,PPC-1+TRAIL kill,FLuc act counter,FLuc inh counter,TRAIL sens C8,hiPSC survival
CC(=O)c1ccc(NC(=O)CN2C(=O)/C(=C/C=C/c3ccccc3)SC2=S)cc1,–,–,–,–,–,–
c1ccc(-c2noc(-c3ccno3)n2)nc1,–,–,·,·,–,–
NC1=C(Cl)C(=O)c2ccc(S(N)(=O)=O)cc2C1=O,·,·,·,·,92,–
Cc1ccc(C(=O)N/N=C\c2cccc(OC(=O)c3cccc(F)c3)c2)cn1,–,·,·,·,54,–
CCCCOc1ccc(C(=O)Nc2ccc(OCC(=O)N3CCOCC3)cc2)cc1,–,·,·,·,70,–
CCOC(=O)N1CCC(Nc2c(-c3ccc(C)cc3)c(=O)c2=O)CC1,–,–,–,–,60,–
N/C(=N\OC(=O)C12CC3CC(CC(C3)C1)C2)c1ccncc1,–,–,·,·,–,–
